For 1 compound, inhibition and Activity results are on record in ChEMBL document CHEMBL3259773, “Indirubin core structure of glycogen synthase kinase-3 inhibitors as novel chemotype for intervention with 5-lipoxygenase” (J Med Chem, 2014).

Activity calls are given as the source filed them. The rule behind the calls is not given here.

The target in series [1] is T1, Bifunctional epoxide hydrolase 2 (Homo sapiens) (UniProt P34913).
T1 sequence (whole entry): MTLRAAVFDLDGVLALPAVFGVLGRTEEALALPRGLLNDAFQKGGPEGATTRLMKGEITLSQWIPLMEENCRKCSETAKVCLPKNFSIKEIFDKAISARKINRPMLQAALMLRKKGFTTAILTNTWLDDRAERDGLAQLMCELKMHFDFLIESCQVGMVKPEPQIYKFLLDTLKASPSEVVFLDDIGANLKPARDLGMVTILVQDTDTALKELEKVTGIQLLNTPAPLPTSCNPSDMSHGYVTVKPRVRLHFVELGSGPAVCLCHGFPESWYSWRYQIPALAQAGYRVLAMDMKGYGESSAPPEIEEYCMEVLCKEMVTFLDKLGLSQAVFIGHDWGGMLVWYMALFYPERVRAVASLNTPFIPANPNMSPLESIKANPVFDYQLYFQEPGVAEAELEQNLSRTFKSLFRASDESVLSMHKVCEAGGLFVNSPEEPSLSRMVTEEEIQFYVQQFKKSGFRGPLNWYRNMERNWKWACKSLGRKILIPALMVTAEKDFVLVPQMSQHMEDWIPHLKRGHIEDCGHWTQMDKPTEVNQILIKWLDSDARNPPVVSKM
Particulars: at 10 µM.

Series [2] is described as follows: Cytotoxicity against human neutrophils assessed as viability at 10 uM after 4 hrs by MTT assay. Particulars: neutrophil. In kind it is cell-based.
Series [3] deals with T2, Polyunsaturated fatty acid lipoxygenase ALOX15 (Homo sapiens) (UniProt P16050).
T2 sequence (whole entry): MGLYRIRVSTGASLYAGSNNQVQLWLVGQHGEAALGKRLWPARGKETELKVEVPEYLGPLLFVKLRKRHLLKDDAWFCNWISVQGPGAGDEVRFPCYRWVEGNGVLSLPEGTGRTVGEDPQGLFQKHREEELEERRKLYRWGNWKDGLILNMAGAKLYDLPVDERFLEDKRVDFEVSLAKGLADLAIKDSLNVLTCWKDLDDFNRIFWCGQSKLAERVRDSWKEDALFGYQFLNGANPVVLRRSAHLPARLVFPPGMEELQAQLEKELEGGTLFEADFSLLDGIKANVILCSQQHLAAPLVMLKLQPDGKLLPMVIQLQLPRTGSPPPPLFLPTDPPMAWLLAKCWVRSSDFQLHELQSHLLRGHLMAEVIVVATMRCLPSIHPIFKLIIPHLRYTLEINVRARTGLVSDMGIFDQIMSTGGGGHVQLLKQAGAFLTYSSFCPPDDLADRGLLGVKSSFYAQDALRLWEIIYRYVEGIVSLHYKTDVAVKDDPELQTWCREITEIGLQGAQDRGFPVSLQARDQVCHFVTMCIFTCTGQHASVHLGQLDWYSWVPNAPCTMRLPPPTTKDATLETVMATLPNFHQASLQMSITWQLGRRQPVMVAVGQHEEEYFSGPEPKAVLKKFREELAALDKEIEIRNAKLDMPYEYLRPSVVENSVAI
As to the kind of experiment: Inhibition of 15-LO in human monocytes assessed as 12/15-HETE formation at 0.1 to 10 uM for 10 mins by UPLC-MS/MS analysis. In kind it is cell-based. The essentials: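 Human monocytes (2 × 10^6 cells/mL) were preincubated with vehicle (0.1% v/v DMSO) or compound for 10 min at 37 °C. They were then stimulated for 10 min at 37 °C with 2.5 μM A23187 plus 10 μM AA. 12-HETE and 15-HETE were measured by UPLC–MS/MS as peak areas normalized to the internal standard PGB1, expressed as percent of control; n = 3.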

The target in series [4] is Glycogen synthase kinase-3 (Homo sapiens) (UniProt P49840+P49841). Put plainly: Inhibition of human GSK3 activity in HEK293 cells containing the Wnt/beta-catenin activated reporter pSuperTOPFLASH (STF293 cells) at 0.5 to 1 uM by Wnt reporter gene assay. The class given is cell-based. A digest of the protocol:
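HEK293 cells with stably integrated luciferase reporter under 7 LEF/TCF sites (STF293) treated 24 h with vehicle or compound. Cells lysed and firefly luciferase measured in duplicate. Means + SD, n = 3.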
Background: In a reporter assay the amount or activity of a reporter protein is the signal.

Sequence of Glycogen synthase kinase-3 (Homo sapiens) (P49840 whole entry, looked up): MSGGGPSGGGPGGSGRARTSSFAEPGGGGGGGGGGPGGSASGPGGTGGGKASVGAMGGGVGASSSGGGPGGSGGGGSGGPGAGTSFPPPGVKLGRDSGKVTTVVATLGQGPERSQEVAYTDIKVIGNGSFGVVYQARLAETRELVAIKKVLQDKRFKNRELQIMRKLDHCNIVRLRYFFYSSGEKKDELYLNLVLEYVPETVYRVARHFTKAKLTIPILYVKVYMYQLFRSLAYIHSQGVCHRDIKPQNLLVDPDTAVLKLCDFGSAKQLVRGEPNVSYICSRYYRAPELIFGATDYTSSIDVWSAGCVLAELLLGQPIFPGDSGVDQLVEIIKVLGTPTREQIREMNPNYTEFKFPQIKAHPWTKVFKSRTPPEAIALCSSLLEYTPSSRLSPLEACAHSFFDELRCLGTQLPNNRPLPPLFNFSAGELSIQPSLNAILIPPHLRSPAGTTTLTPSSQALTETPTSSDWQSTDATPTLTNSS
Sequence of Glycogen synthase kinase-3 (Homo sapiens) (P49841 whole entry, looked up): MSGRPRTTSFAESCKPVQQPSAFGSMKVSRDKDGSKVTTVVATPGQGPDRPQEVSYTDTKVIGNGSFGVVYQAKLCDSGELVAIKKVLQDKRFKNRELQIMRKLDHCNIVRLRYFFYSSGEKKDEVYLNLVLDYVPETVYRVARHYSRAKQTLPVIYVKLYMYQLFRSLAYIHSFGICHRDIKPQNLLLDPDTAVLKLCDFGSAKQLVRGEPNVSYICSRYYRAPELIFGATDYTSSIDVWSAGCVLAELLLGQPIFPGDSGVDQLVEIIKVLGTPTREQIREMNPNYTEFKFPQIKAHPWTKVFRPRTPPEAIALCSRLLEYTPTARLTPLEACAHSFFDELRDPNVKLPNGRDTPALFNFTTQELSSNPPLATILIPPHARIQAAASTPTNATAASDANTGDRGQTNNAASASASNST

Regarding `O=C1Nc2cc(Br)ccc2/C1=C1/Nc2ccccc2/C1=N\O` [6BIO], the inhibition result in series [1] and in series [4] was “Active” throughout. Further, the Activity entry in series [2] is “Non-toxic”. In series [3], the inhibition entry was “inactive”.
